Results of several laboratories.
Compare with care: the assays were run in different laboratories.

CN1CCCCC1Cn1cc(C(=O)c2cc([N+](=O)[O-])ccc2I)c2ccccc21 (racemic)  AUC (mouse; plasma; intravenous; 25 mg/kg): 5830 ng·h/mL
Cc1ncc2n1-c1ccc(Cl)cc1C(c1ccccc1F)=NC2  AUC(0-inf) (mouse; plasma; intravenous; 0.3 mg/kg): 0.15 µM·h
Cc1cc(C)nc(Nc2ncc(C(=O)NCCc3c(C)[nH]c4ccccc34)cn2)c1  AUC(0-inf) (C57BL/6 mouse; plasma; intraperitoneal; 8.8 mg/kg): 1050 ng·h/mL
C[C@]12CC[C@H](n3ccnc3)CC1=CC[C@@H]1[C@@H]2CC[C@]2(C)C(n3cnc4ccccc43)=CC[C@@H]12.Cl.Cl  AUC(0-t) (male CD-1 mouse; plasma; oral; 10 mg/kg): 32500 ng·h/mL
CCC[C@@](N)(CO)CCc1ccc(OCCCCCC(C)C)cc1  AUC(0-t) (mouse; plasma; oral; 50 mg/kg): 5.02 µM·h
CCN(CC)CCCC[C@H](NC(=O)[C@H](CC(C)C)NC(=O)[C@H](C)NC(=O)[C@H](Cc1ccccc1)NC(=O)c1ccc(C(C)(C)C)cc1)C(=O)N[C@@H](CO)C(=O)OC  AUC(0-inf) (male Swiss mouse; blood; intravenous; 3 mg/kg): 1890 ng·h/mL
NCC(=O)Nc1ccc(-n2nc(C(F)(F)F)cc2-c2ccc3c(ccc4ccccc43)c2)cc1  AUC(0-inf) (mouse; plasma; oral; 80 mg/kg; single dose): 81800 ng·h/mL
CN[C@H](CC(C)C)C(=O)N[C@H]1C(=O)N[C@@H](CC(N)=O)C(=O)N[C@H]2C(=O)NC3C(=O)N[C@H](C(=O)N[C@H](C(=O)NCCC[N+](C)(C)C)c4cc(O)cc(O)c4-c4cc3ccc4O)[C@H](O)c3ccc(c(Cl)c3)Oc3cc2cc(c3OC2OC(CO)C(O)[C@H](O)[C@@H]2O[C@H]2CC(C)(NCc3ccc(-c4ccc(Cl)cc4)cc3)[C@H](O)[C@H](C)O2)Oc2ccc(cc2Cl)[C@H]1O (some centres unmarked)  AUC (mouse; plasma; intravenous; 50 mg/kg): 430000 ng·h/mL
